In the library only some 4.1% were active in any assay of this set; here they are far more common.
KCNK3 block: human KCNK3 channel inhibition, primary screen. O14649. CHO-KCNK3 thallium flux, FluxOR fluorescence; hits give low values. B-score at 10 µM. hit rate 0.84% among 340,000. AID 602410;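 active = B-score under library mean minus 4 SD, starting fluorescence ratio at most library mean plus 5 SD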;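 also: more negative B-score means stronger inhibition of thallium flux through KCNK3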
KCNQ1 block: inhibitors of human KCNQ1 potassium channel. B-score at 10 µM. AID 2642. P51787. hit rate 1.3% among 310,000. CHO-K1 KCNQ1, FluxOR thallium flux fluorescence; hits give high values;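 active = compounds whose thallium flux B-score, printed positive for inhibition, exceeds three library SD while starting fluorescence stays within three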;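 also: channel opened by potassium depolarization with thallium stimulus after 20 min compound exposure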
KCNQ1 act: human KCNQ1 channel potentiation or activation. CHO-K1 KCNQ1, thallium flux FluxOR fluorescence; hits give high values. B-score at 10 µM. hit rate 0.35% among 310,000;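 active = fluorescence ratio B-score, a plate-corrected score, at least three library SD, with initial intensity B-score within 5 SD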
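Assay system: CHO-K1 cells stably expressing KCNQ1. Medium: assay buffer for compound exposure, DMSO matched across wells. Timing: 37 °C overnight plating, 90-min dark dye load, 20-min compound pretreatment. Signal: kinetic FluxOR fluorescence, 10 s baseline plus 110 s post-stimulus.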
KCNK9 block: blocks the human KCNK9 two-pore domain potassium channel | hit rate 1.2% among 310,000 | B-score at 10 µM | HEK293 KCNK9, FluxOR thallium flux fluorescence; hits give low values | Q9NPC2 | AID 488922;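 active = ratio B-score over 3 SD below the library mean, with starting fluorescence within 5 SD of its mean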;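 also: negative B-score means less thallium flux so channel inhibition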
Target sequence (Q9NPC2 whole entry, looked up, the tested form may be a part): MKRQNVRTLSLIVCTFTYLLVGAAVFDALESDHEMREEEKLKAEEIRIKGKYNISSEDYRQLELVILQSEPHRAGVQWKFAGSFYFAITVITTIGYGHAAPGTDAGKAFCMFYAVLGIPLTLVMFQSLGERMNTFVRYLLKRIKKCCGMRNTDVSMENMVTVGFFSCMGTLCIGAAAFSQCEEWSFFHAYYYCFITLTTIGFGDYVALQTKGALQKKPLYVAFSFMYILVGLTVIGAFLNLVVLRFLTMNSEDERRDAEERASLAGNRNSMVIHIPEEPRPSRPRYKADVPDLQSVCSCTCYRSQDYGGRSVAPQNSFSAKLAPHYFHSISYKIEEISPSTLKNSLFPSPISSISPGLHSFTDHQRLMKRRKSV
Cl transport mod: modulates chloride dependent transport by human KCC2 | Q9H2X9 | KCC2 cells, thallium flux FluoZin-2 fluorescence | B-score of Tl+ flux slope (higher = more flux/activation; lower = inhibition) at 10 µM | hit rate 2.2% among 190,000 | AID 1456;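 active = thallium flux slope and its plate-corrected score both differing from the plate sample mean at a set confidence after two filtering rounds, in either direction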;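 also: slope of fluorescence scaled to starting intensity during 10 to 20 s after thallium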
hERG protect: hERG (human) protection from proarrhythmic block; AID 1511; CHO-hERG, FluxOR thallium flux, dofetilide IC70 present; activation (rescue from dofetilide block), less the hit threshold, % at 10 µM; hit rate 0.51% among 310,000; Q12809;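 active = activation above the mean of controls blocked by dofetilide plus 5 SD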;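 also: thallium influx through hERG after potassium depolarization seen as dye fluorescence rise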
KCNK9 block conf: confirmation of human KCNK9 potassium channel inhibitors; HEK293 KCNK9 cells, FluxOR thallium flux fluorescence; shares compounds with KCNK9 block; inhibition, % at 10 µM; hit rate 43% among 4,900;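 active = thallium signal inhibited by more than 5 SD of the compound-free buffer control wells, on both duplicate plates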;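 also: 0% = assay buffer control wells without compound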
Kir2-1 spec: selectivity of KCNK9 modulators against mouse Kir2.1 | shares compounds with KCNK9 block | Kir2.1 cells, FluxOR thallium flux fluorescence | inhibition, % at 10 µM | hit rate 4% among 4,900;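 active = thallium signal drop more than 5 SD beyond the mean of the no-compound control wells, seen in both duplicate plates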;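 also: signal is fluorescence rise after thallium addition divided by baseline fluorescence; plate controls were assay buffer only for no effect and full block by chlorpromazine control for full effect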
HEK293 Tl ctr: second check of KCNK9 modulator effects in non-induced HEK293 cells; shares compounds with KCNK9 block; FluxOR thallium flux; inhibition, % at 10 µM; hit rate 40% among 4,900;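 active = thallium signal drop beyond 5 SD of the untreated control mean, on both duplicate plates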;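 also: plate controls were buffer only IC0 wells for no effect and SID17386958 at its maximal inhibitory level for full effect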
Numbers without * were called inactive; i = inactive; / = no result given; ! = a repeat was not active.

SMILES	KCNK3 block	KCNQ1 block	KCNQ1 act	KCNK9 block	Cl transport mod	hERG protect	KCNK9 block conf	Kir2-1 spec	HEK293 Tl ctr
CNC(=S)N(CCc1c(C)[nH]c2ccc(F)cc12)Cc1ccco1	i	i	i	i	/	-7.9	/	/	/
C[C@H]1CN([C@@H](C)CO)C(=O)c2cccc(NC(=O)C3CC3)c2O[C@H]1CN(C)CC1CCCCC1	i	/	/	/	/	/	/	/	/
COc1ccc(CCNC(=O)c2ccc(N3CCCCS3(=O)=O)cc2)cc1OC	i	i	i	i	/	-7.0	/	/	/
CCOC(=O)c1cc[nH]c1C	i	i	i	i	-1.11	-9.4	/	/	/
COc1ccc(C(=O)C2CCCN(Cc3cccn3-c3nccs3)C2)cc1F (stereo not drawn)	i	i	i	i	-0.36	-21.2	i	i	i
O=C(Nc1nc2ccccc2s1)Nc1ccc([N+](=O)[O-])cc1Cl	/	i	i	i	/	-7.0	/	/	/
c1cnc(SCCOc2cccc3ccccc23)nc1	i	i	i	-9.91*	/	-2.9	48.0%*	i	38.0%*
NC(=O)C1(NC(=O)[C@@H]2CC3(CC(c4cccc(NC(=O)[C@@H]5CCC(=O)N5)c4)=NO3)CN2C(=O)c2ccccc2)CC1 (stereo partly drawn)	i	i	i	i	0.801	-6.4	/	/	/
Cc1cc(C(=O)CSc2nnnn2-c2ccc(O)cc2)c(C)n1Cc1ccc2c(c1)OCO2	i	i	i	-9.75*	-0.99	-7.1	28.5%*	i	i
Cc1n[nH]c(C)c1Sc1ccccc1N	i	i	i	i	0.649	2.5	/	/	/
CCn1cnc2c1c(=O)n(Cc1nnc3n1-c1ccccc1SC3)c(=O)n2Cc1ccccc1	i	i	i	i	-1.48	-4.7	i	i	i
Cc1nn(Cc2ccccc2)c(C)c1C(=O)OCC(=O)c1cc(C)n(CC(F)(F)F)c1C	i	i	i	i	-0.427	-10.3	i	i	i
O=S(=O)(NCC(c1ccco1)N1CCN(c2ccccc2F)CC1)c1ccc(F)cc1 (stereo not drawn)	i	i	i	-12.8*	-0.624	-8.3	45.5%*	i	34.0%*
Cc1nc(SCC(=O)N2CCOCC2)c2c(C)c(C)sc2n1	i	i	i	i	/	-4.2	/	/	/
COc1ccc(CCNC(=O)CSc2nnc(C(C)N(C)C)n2Cc2ccccc2)cc1OC (stereo not drawn)	i	i	i	i	0.777	-14.7	/	/	/
COc1ccc(CN2CCCC(C(=O)c3ccc4c(c3)OCO4)C2)c(F)c1 (stereo not drawn)	i	i	i	i	/	-8.9	i	i	i
COc1ccc(C(=O)COC(=O)CCc2ccccc2)cc1	i	i	i	i	-2.36	-7.5	/	/	/
COc1ccc(NC2CCCN(C(=O)CCc3cccc(Cl)c3)C2)cc1 (stereo not drawn)	i	i	i	i	/	-12.9	i	i	i
CN1c2ccccc2C2(C)CCCC3=Cc4cc([N+](=O)[O-])cc([N+](=O)[O-])c4OC312 (stereo not drawn)	i	i	i	i	0.152	-11.2	/	/	/
CCOC(=O)N/N=C/c1cc(C)n(-c2cccc3ccccc23)c1C	i	i	i	-8.31*	-2.19	-5.4	48.5%*	i	35.5%*
CNC(=O)C12CC3CC(C1)CC(c1ccc(C)cc1)(C3)C2	i	i	i	i	/	-6.0	/	/	/
O=C(NNC(=O)c1ccccn1)c1cccc([N+](=O)[O-])c1	i	i	i	i	1.28	-8.4	/	/	/
CN(C)CC/C=C1/c2cc(F)ccc2Sc2ccc(Cl)cc21	i	i	i	i	/	-7.3	i	i	i
Cc1ccc(SCC(=O)NC2CCS(=O)(=O)C2)cc1C (stereo not drawn)	i	/	/	/	/	/	/	/	/
CCc1ccccc1NC(=O)/C(C#N)=C\c1ccc(Sc2ccccc2)o1	-9.41*	i	i	-10.9*	-1.11	-3.3	40.0%*	i	49.0%*
SMILES	KCNK3 block	KCNQ1 block	KCNQ1 act	KCNK9 block	Cl transport mod	hERG protect	KCNK9 block conf	Kir2-1 spec	HEK293 Tl ctr
O=C(CSc1ccc(-c2cccs2)nn1)NCc1ccccc1Cl	/	i	i	i	-2.1	-6.2	/	/	/
CCOC(=O)CSc1nc(C)nc2c1sc1nc(C)c(C(C)=O)c(-c3ccc(OC)cc3)c12	i	i	i	-11.3*	-0.676	-4.7	48.5%*	i	46.5%*
O=C(CSc1nnc(-c2ccccc2O)o1)N1CCc2ccccc2C1	i	i	i	i	-1.1	-6.5	/	/	/
O=S(=O)(/N=C(/Nc1cccc2ccccc12)c1ccc(F)cc1)c1ccccc1	i	i	i	i	/	-4.4	/	/	/
CCOc1ccc(CCNC(=O)CSc2nn(-c3ccc(C)c(Cl)c3)c(=S)s2)cc1OCC	i	i	i	i	-2.04	-11.6	i	i	i
OC(COC(c1ccccc1)c1ccccc1)CN1CCN(c2cccc(Cl)c2)CC1 (stereo not drawn)	i	i	i	i	/	-12.0	i	i	i
O=C(CC(Nc1ccccc1)c1ccc(F)cc1)c1ccccc1 (stereo not drawn)	i	i	i	-9.72*	-1.73	-14.0	60.0%*	i	42.5%*
Cn1c(N)c(C(=O)COC(=O)/C=C/c2ccccc2F)c(=O)n(C)c1=O	i	/	/	/	/	/	/	/	/
Cc1ccc(Cl)cc1NC1=C/C(=N\S(=O)(=O)c2cccs2)c2ccccc2C1=O	-10.1*!	i	i	-8.31*	-1.16	-2.0	26.5%*	i	i
O=C(Nc1ccccc1N1CCOCC1)c1cccc2c(Br)cccc12	i	i	i	i	/	-2.0	i	i	i
O=C(COC(=O)CCC(=O)c1cccs1)Nc1ccc(Cl)cn1	i	i	i	i	-1.49	-8.6	/	/	/
C=C(C)CN(CC)Cc1c(C(=O)N(C)CCCC)nc2ccccn12	i	i	i	i	-1.81	-15.4	/	/	/
Clc1cccc(OCCN2CCN(CCOc3cccc(Cl)c3)CC2)c1	i	i	i	i	0.419	-23.3	i	i	i
CC(=O)OCCCN(C)CC/C=C1/c2ccccc2CSc2ccccc21	i	i	i	i	/	-10.6	i	i	i

Bioassay records deposited in PubChem by several laboratories.
